Results as given in ChEMBL document CHEMBL4406880, “Design, synthesis, and bioactivity of dihydropyrimidine derivatives as kinesin spindle protein inhibitors” (Bioorg Med Chem, 2019).

Assays:
Assay type in all cases: functional
MDA-MB-435 [1] = assay: Growth inhibition of human MDA-MB-435 cells assessed as cell viability at 0.001 uM incubated for 48 hrs by sulforhodamine B assay relative to control; conditions: MDA-MB-435, 48 h, read-out: Activity
SF-539 = assay: Growth inhibition of human SF539 cells assessed as cell viability at 0.1 uM incubated for 48 hrs by sulforhodamine B assay; conditions: SF-539, 48 h, read-out: Activity
UO-31 = assay: Growth inhibition of human UO31 cells assessed as cell viability at 100 uM incubated for 48 hrs by sulforhodamine B assay; conditions: UO-31, 48 h, read-out: Activity
MDA-MB-468 = assay: Growth inhibition of human MDA-MB-468 cells assessed as cell viability at 1 uM incubated for 48 hrs by sulforhodamine B assay; conditions: MDA-MB-468, 48 h, read-out: Activity
SK-MEL-28 = assay: Growth inhibition of human SK-MEL-28 cells assessed as cell viability at 0.1 uM incubated for 48 hrs by sulforhodamine B assay; conditions: SK-MEL-28, 48 h, read-out: Activity
A549 = assay: Growth inhibition of human A549/ATCC cells assessed as cell viability at 0.1 uM incubated for 48 hrs by sulforhodamine B assay; conditions: A549, 48 h, read-out: Activity
Outline: (§1)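 NCI-60 five-dose mode: five tenfold dilutions (0.01, 0.1, 1, 10, 100 µM) are applied for 48 h to cells in RPMI 1640 with 5% FBS at 37 °C. Endpoint is TCA fixation with sulforhodamine B read at 515 nm. % growth comes from the 0 h and control absorbances. GI50 is the concentration giving a 50% reduction in net cell growth.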

MDA-MB-231 = assay: Growth inhibition of human MDA-MB-231 cells assessed as cell viability at 0.001 uM incubated for 48 hrs by sulforhodamine B assay relative to control; conditions: MDA-MB-231, 48 h, read-out: Activity
MCF7 = assay: Growth inhibition of human MCF7 cells assessed as cell viability at 100 uM incubated for 48 hrs by sulforhodamine B assay; conditions: MCF7, 48 h, read-out: Activity
HCT-15 = assay: Growth inhibition of human HCT15 cells incubated for 48 hrs by sulforhodamine B assay; conditions: HCT-15, 48 h; outline: as §1
Malme-3M = assay: Growth inhibition of human MALME-3M cells assessed as cell viability at 0.001 uM incubated for 48 hrs by sulforhodamine B assay relative to control; conditions: read-out: Activity
T47D = assay: Growth inhibition of human T47D cells assessed as cell viability at 100 uM incubated for 48 hrs by sulforhodamine B assay; conditions: read-out: Activity
SF-268 [2] = assay: Growth inhibition of human SF268 cells assessed as cell viability at 0.001 uM incubated for 48 hrs by sulforhodamine B assay relative to control; conditions: SF-268, 48 h, read-out: Activity
OVCAR-3 = assay: Growth inhibition of human OVCAR3 cells assessed as cell viability at 0.001 uM incubated for 48 hrs by sulforhodamine B assay relative to control; conditions: OVCAR-3, 48 h, read-out: Activity
NCI-H322M [3] = assay: Growth inhibition of human NCI-H322M cells assessed as cell viability at 100 uM incubated for 48 hrs by sulforhodamine B assay; conditions: read-out: Activity
ACHN = assay: Growth inhibition of human ACHN cells assessed as cell viability at 1 uM incubated for 48 hrs by sulforhodamine B assay; conditions: read-out: Activity; outline: as §1
MDA-MB-435 [4] = assay: Growth inhibition of human MDA-MB-435 cells assessed as cell viability at 0.1 uM incubated for 48 hrs by sulforhodamine B assay; conditions: MDA-MB-435, 48 h, read-out: Activity
HOP-62 = assay: Growth inhibition of human HOP62 cells assessed as cell viability at 100 uM incubated for 48 hrs by sulforhodamine B assay; conditions: HOP-62, 48 h, read-out: Activity
SF-295 [5] = assay: Growth inhibition of human SF295 cells assessed as cell viability at 1 uM incubated for 48 hrs by sulforhodamine B assay; conditions: SF-295, 48 h, read-out: Activity
HL-60(TB) = assay: Growth inhibition of human HL-60(TB) cells assessed as cell viability at 1 uM incubated for 48 hrs by sulforhodamine B assay; conditions: HL-60, 48 h, read-out: Activity
Outline: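 NCI-60 five-dose assay, SRB end-point, same culture conditions. Compound is tested at tenfold dilutions of 0.01, 0.1, 1, 10 and 100 µM for 48 h at 37 °C, with DMSO/PBS vehicle controls. Percentage growth at each concentration is taken against untreated cells and a time-zero plate. GI50 is 50% net growth decrease, TGI is total growth inhibition, and LC50 is 50% loss of initial cells.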

RXF 393 = assay: Growth inhibition of human RXF393 cells assessed as cell viability at 100 uM incubated for 48 hrs by sulforhodamine B assay; conditions: RXF 393, 48 h, read-out: Activity
NCI-H23 = assay: Growth inhibition of human NCI-H23 cells assessed as cell viability at 1 uM incubated for 48 hrs by sulforhodamine B assay; conditions: NCI-H23, 48 h, read-out: Activity
NCI-H322M [6] = assay: Growth inhibition of human NCI-H322M cells assessed as cell viability at 0.001 uM incubated for 48 hrs by sulforhodamine B assay relative to control; conditions: read-out: Activity
UACC-257 = assay: Growth inhibition of human UACC257 cells assessed as cell viability at 0.001 uM incubated for 48 hrs by sulforhodamine B assay relative to control; conditions: UACC-257, 48 h, read-out: Activity
SF-268 [7] = assay: Growth inhibition of human SF268 cells incubated for 48 hrs by sulforhodamine B assay; conditions: SF-268, 48 h
Outline: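 NCI-60 five-dose SRB assay. Cells were exposed for 48 h to tenfold dilutions of 0.01, 0.1, 1, 10 and 100 µM, in RPMI 1640 with 5% FBS. Plates fixed with TCA at the time of drug addition served as the time-zero reference. GI50 is the concentration giving a 50% reduction in net growth. TGI is total growth inhibition. LC50 is a net 50% loss of the initial cells.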

SF-295 [8] = assay: Growth inhibition of human SF295 cells assessed as cell viability at 0.001 uM incubated for 48 hrs by sulforhodamine B assay relative to control; conditions: SF-295, 48 h, read-out: Activity
EKVX = assay: Growth inhibition of human EKVX cells assessed as cell viability at 0.1 uM incubated for 48 hrs by sulforhodamine B assay; conditions: read-out: Activity
NCI-H460 = assay: Growth inhibition of human NCI-H460 cells assessed as cell viability at 0.1 uM incubated for 48 hrs by sulforhodamine B assay; conditions: NCI-H460, 48 h, read-out: Activity

CC1=C(C(=O)OCc2ccccc2)C(c2ccc3c(c2)OCO3)n2c(nc3ccccc32)N1 (racemic)
viability at 0.001 µM (MDA-MB-435 [1]): 93% | viability at 0.1 µM (SF-539): 92% | viability at 100 µM (UO-31): -7% | viability at 1 µM (MDA-MB-468): -9% | viability at 0.1 µM (SK-MEL-28): 93% | viability at 0.1 µM (A549): 99% | viability at 0.001 µM (MDA-MB-231): 97% | viability at 100 µM (MCF7): 7% | GI50 (HCT-15; read-out: GI50): 370 nM | LC50 (concentration causing 50% net cell kill) (HCT-15; read-out: LC50): > 100 µM | TGI (HCT-15; read-out: TGI): > 100 µM | GI50 (HCT-15; read-out: pGI50 (converted)): 372 nM | LC50 (concentration causing 50% net cell kill) (HCT-15; read-out: pLC50 (converted)): > 100 µM | TGI (HCT-15; read-out: pTGI): > 100 µM | viability at 0.001 µM (Malme-3M): 94% | viability at 100 µM (T47D): 34% | viability at 0.001 µM (SF-268 [2]): 91% | viability at 0.001 µM (OVCAR-3): 95% | viability at 100 µM (NCI-H322M [3]): 50% | viability at 1 µM (ACHN): 39% | viability at 0.1 µM (MDA-MB-435 [4]): 46% | viability at 100 µM (HOP-62): 31% | viability at 1 µM (SF-295 [5]): 16% | viability at 1 µM (HL-60(TB)): 8% | viability at 100 µM (RXF 393): 15% | viability at 1 µM (NCI-H23): 54% | viability at 0.001 µM (NCI-H322M [6]): 96% | viability at 0.001 µM (UACC-257): 88% | GI50 (SF-268 [7]; read-out: GI50): 510 nM | LC50 (SF-268 [7]; read-out: LC50): > 100 µM | TGI (SF-268 [7]; read-out: TGI): > 100 µM | GI50 (SF-268 [7]; read-out: pGI50 (converted)): 513 nM | LC50 (SF-268 [7]; read-out: pLC50 (converted)): > 100 µM | TGI (SF-268 [7]; read-out: pTGI): > 100 µM | viability at 0.001 µM (SF-295 [8]): 87% | viability at 0.1 µM (EKVX): 95% | viability at 0.1 µM (NCI-H460): 100%
